From article PMC11061834 (Journal of Natural Products, 2024)

Legend:
3T3-L1 cells = assay: Cell viability / cytotoxicity, CCK-8 assay; assay type: cell-based; settings: CCK-8, 48 h
Procedure, shortened: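 3T3-L1 preadipocytes were seeded at 1 × 10^3 cells per well and incubated for 12 h. They were then exposed to varying concentrations of test compound for 48 h. Viability was measured with the CCK-8 kit following the manufacturer's guidelines, reading optical density at 450 nm. Data are means ± SD from triplicate experiments (n = 3), compared by Student's t test at P ≤ 0.05.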

[1] = cited from earlier work
PPARγ = settings: cited from earlier work

In the case of C=C(c1ccc(O)c(Oc2cc3c(cc2OC)CCN(C)[C@@H]3Cc2ccc(OC)cc2)c1)[C@@H]1c2cc(OC)c(OC)cc2CCN1C [Compound 2, 1R,1′R-neoneferine A], the maximum noncytotoxic concentration (3T3-L1 cells) is reported as 15 µM.

In the case of C=C(c1ccc(O)c(Oc2cc3c(cc2OC)CCN(C)[C@@H]3Cc2ccc(OC)cc2)c1)[C@H]1c2cc(OC)c(OC)cc2CCN1C [Compound 3, 1R,1′S-neoneferine A], the maximum noncytotoxic concentration (3T3-L1 cells) is reported as 5 µM.

For C=C(c1ccc(O)c(Oc2cc3c(cc2OC)CCN(C)[C@@H]3Cc2ccc(OC)cc2)c1)[C@@H]1c2cc(O)c(OC)cc2CCN1C [Compound 4, 1R,1′R-neoisoliensinine A], the maximum noncytotoxic concentration (3T3-L1 cells) was 10 µM.

C=C(c1ccc(O)c(Oc2cc3c(cc2OC)CCN(C)[C@@H]3Cc2ccc(OC)cc2)c1)[C@H]1c2cc(O)c(OC)cc2CCN1C [Compound 5, 1R,1′S-neoisoliensinine A] showed a maximum noncytotoxic concentration (3T3-L1 cells) of 5 µM.

For COc1ccc(C[C@@H]2c3cc(Oc4cc(C[C@@H]5c6cc(OC)c(OC)cc6CCN5C)ccc4O)c(OC)cc3CCN2C)cc1 [Compound 7, neferine], the “antiadipogenic activity (in words)” value [1] is given as “antiadipogenic activity”, the maximum noncytotoxic concentration (3T3-L1 cells) is given as 10 µM and the “PPARγ inhibitory effect (in words)” value (PPARγ) is given as “PPARγ inhibitory effect”.

COc1ccc(C[C@@H]2c3cc(Oc4cc(C[C@H]5c6cc(OC)c(OC)cc6CCN5C)ccc4O)c(OC)cc3CCN2C)cc1 [Compound 8, 1′-epi-neferine] showed a maximum noncytotoxic concentration (3T3-L1 cells) of 5 µM.
